Test results reported in ChEMBL document CHEMBL3407478, “Development of a series of aryl pyrimidine kynurenine monooxygenase inhibitors as potential therapeutic agents for the treatment of Huntington's disease” (J Med Chem, 2015).

What was measured:
Type in all cases: ADME, organism-based
Conditions in all cases: in vivo
[1] = system: Liver; experiment: Dose normalized AUC (0 to infinity) in Sprague-Dawley rat liver at 10 mg equivalents/kg, po after 0.25 to 12 hrs
How it was run: (§1)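 Male Sprague-Dawley rats given a single oral dose of 10 mg equiv/kg as a 2 mg equiv/mL solution in 10% hydroxypropyl-β-cyclodextrin. Plasma, liver, kidney, cortex, striatum and CSF levels were measured from 0.25 to 12 h. Brain tissue was taken from nonperfused brains. CSF AUCN covers 0–8 h because the elimination phase was undefined.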

[2] = system: Plasma; experiment: Dose normalized AUC (0 to infinity) in BCRP and MDR1a knock out FVB/N mouse plasma at 5 mg equivalents/kg, iv by LC-MS/MS analysis
How it was run: (§2)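 Male mice given a single 5 mg equiv/kg iv bolus: FVB wild type, Bcrp(−/−), Mdr1a/b(−/−) and Mdr1a/b(−/−)/Bcrp(−/−). Brain and plasma concentration–time profiles were used to derive dose-normalized AUC (0–infinity).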

[3] = system: Plasma; experiment: Dose normalized Cmax in Sprague-Dawley rat plasma at 12 mg equivalents/kg, po after 1 hr
[4] = system: Brain; experiment: Dose normalized AUC (0 to infinity) in wild-type FVB/N mouse brain at 5 mg equivalents/kg, iv by LC-MS/MS analysis; how it was run: as §2
[5] = system: Striatum; experiment: Dose normalized AUC (0 to infinity) in Sprague-Dawley rat striatum at 10 mg equivalents/kg, po after 0.25 to 12 hrs; how it was run: as §1

AUC/dose [1]: 20 µM·kg·h/mg
AUC/dose [2]: 3.6 µM·kg·h/mg
Cmax/dose [3]: 1.9 µM·kg/mg
AUC/dose [4]: 0.066 µM·kg·h/mg
AUC/dose [5]: 0.1 µM·kg·h/mg
SMILES: O=C(O)c1cc(-c2ccc(OC3CC3)c(Cl)c2)ncn1
